The source made the active and inactive calls. No cut-off for these calls is given here.
What was measured:
H22 [1] = assay: Cytotoxicity against mouse H22 cells assessed as reduction cell viability up to 10 uM after 24 hrs in dark condition by MTT assay; assay type: cell-based; conditions: h22, 24 h
Outline: (§1)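 MTT assay. About 6000 cells per well were seeded and left overnight at 37 °C, 5% CO2. Compound was added at a range of concentrations in DMEM (1% DMSO, 0.05% Tween 80) for 24 h in the dark, then the medium was replaced. Irradiated wells received a 670 nm LED at 20 mW·cm⁻² for 2 min (2.4 J·cm⁻²); dark wells were not irradiated. Cells were incubated overnight, then MTT for 4 h, DMSO added, OD read at 490 nm. Three independent experiments, each in sextuplicate. IC50 is the concentration killing 50% of cells.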

[2] = Prodrug activation in HELF cells assessed as increase in fluorescence at 10 uM after 8 hrs in presence of GSH by confocal laser scanning microscopic method; assay type: cell-based; conditions: human, primary lung fibroblast
Outline: (§2)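 Cells (10^5 per confocal dish) were seeded in DMEM overnight at 37 °C, 5% CO2. They were pretreated with 5 mM GSH in DMEM, or medium alone, for 2 h, then washed. Compound at 10 μM was added for 8 h. Intracellular fluorescence was read by confocal microscopy (excitation 633 nm) or by flow cytometry under the same conditions.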

H22 [3] = assay: (§3) Photodynamic antitumor activity against mouse H22 cells implanted in Kunming mouse assessed as reduction in tumour weight at 2 mg/kg, iv administered at […] post-implantation followed by irradiated with 100 mW/cm2 […] and measured up to 15 days; assay type: functional, organism-based; conditions: time 15.0 day
Outline: (§4)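 Mice carried subcutaneous H22 tumours of about 50 mm³ and were randomised into 5 groups of 5. They received saline or compound at 2 mg/kg (100 μL) i.v. on days 1, 4 and 7. Light groups were irradiated at 670 nm, 100 mW/cm², 12 h after each dose. Tumour volume and body weight were recorded daily for 15 days. Tumours were then excised and weighed, fixed in 4% paraformaldehyde, paraffin-embedded and H&E stained. Apoptotic and necrotic areas were scored microscopically.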

[4] = Drug uptake in tumour of Kunming mouse implanted with H22 cells at 2 mg/kg, iv and measured up to 24 hrs by FMT assay; assay type: ADME, organism-based, Neoplasm; conditions: in vivo
Outline: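 Mice carried subcutaneous back tumours from H22 cells (10^7 cells/mL, 100 μL), used at about 50 mm³. They received a single tail-vein injection of 2 mg/kg (200 μL), with saline as control, 3 mice per group. Whole-body fluorescence molecular tomography was taken at 0, 2, 6, 12 and 24 h. At 24 h, tumour, heart, liver, spleen, lung and kidney were imaged ex vivo.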

[5] = Cytotoxicity against human HELF cells assessed as reduction cell viability up to 10 uM after 24 hrs in dark condition by MTT assay; assay type: cell-based; conditions: primary lung fibroblast; outline: as §1
[6] = Photoactivity of compound in DMF assessed as singlet oxygen generation at 10 uM irradiated with 20 mW cm^-2 light by DMA based fluorescence assay; assay type: functional
A549 [7] = assay: Cytotoxicity against human A549 cells assessed as reduction cell viability preincubated for 24 hrs in dark condition followed by irradiated with 20 mW cm^-2 light by MTT assay; assay type: functional, cell-based; outline: as §1
[8] = Prodrug activation in mouse H22 cells assessed as increase in fluorescence at 10 uM after 8 hrs in presence of GSH by confocal laser scanning microscopic method; assay type: cell-based; conditions: h22, 8 h; outline: as §2
[9] = Prodrug activation in human A549 cells assessed as increase in fluorescence at 10 uM after 8 hrs by confocal laser scanning microscopic method; assay type: cell-based; conditions: a549, 8 h; outline: as §2
[10] = Prodrug activation in human HeLa cells assessed as increase in fluorescence at 10 uM after 8 hrs in presence of GSH by confocal laser scanning microscopic method; assay type: cell-based; outline: as §2
[11] = Prodrug activation in human A549 cells assessed as increase in fluorescence at 10 uM after 8 hrs in presence of GSH by confocal laser scanning microscopic method; assay type: cell-based; conditions: a549, 8 h; outline: as §2
[12] = Prodrug activation in HELF cells assessed as increase in fluorescence at 10 uM after 8 hrs in presence of GSH by flow cytometric analysis; assay type: cell-based; conditions: human, primary lung fibroblast; outline: as §2
A549 [13] = assay: Cytotoxicity against human A549 cells assessed as reduction cell viability up to 10 uM after 24 hrs in dark condition by MTT assay; assay type: cell-based; conditions: a549, 24 h; outline: as §1
H22 [14] = assay: as §3, with “increase in necrotic cells” for “reduction”, “tumour” for “tumour weight”, “days by H and E staining based microscopic method” for “days”; assay type: functional, organism-based; conditions: time 15.0 day; outline: as §4
[15] = Prodrug activation in human HeLa cells assessed as increase in fluorescence at 10 uM after 8 hrs by confocal laser scanning microscopic method; assay type: cell-based; outline: as §2
[16] = Prodrug activation in mouse H22 cells assessed as increase in fluorescence at 10 uM after 8 hrs by flow cytometric analysis; assay type: cell-based; conditions: h22, 8 h; outline: as §2
Primary lung fibroblast = assay: Induction of ROS generation in human HELF cells at 10 uM incubated for 12 hrs irradiated with 20 mW cm^-2 light in presence of GSH by DCFH-DA staining based confocal laser scanning microscopic method; assay type: functional, cell-based
Outline: (§5)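 Cells were seeded in confocal dishes overnight. Pretreatment was GSH 5 mM in DMEM for 2 h, or vitamin C 100 μM for 1 h, before compound at 10 μM for 12 h. DCFH-DA was added for 1 h, then 5 PBS washes and transfer to serum-free, phenol red-free DMEM. Cells were irradiated at 670 nm, 20 mW·cm⁻², for 3 min. Confocal imaging used λex 488 nm for DCF and 633 nm for the photosensitizer.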

HeLa [17] = assay: Cytotoxicity against human HeLa cells assessed as reduction cell viability up to 10 uM after 24 hrs in dark condition by MTT assay; assay type: cell-based; outline: as §1
H22 [18] = assay: Photodynamic antitumor activity against mouse H22 cells implanted in Kunming mouse assessed as reduction in tumour size at 2 mg/kg, iv administered at […] post-implantation followed by irradiated with 100 mW/cm2 […] and measured up to 15 days; assay type: functional, organism-based; conditions: time 15.0 day; outline: as §4
H22 [19] = assay: Induction of ROS generation in mouse H22 cells at 10 uM incubated for 12 hrs irradiated with 20 mW cm^-2 light in presence of GSH by DCFH-DA staining based confocal laser scanning microscopic method; assay type: functional, cell-based; outline: as §5
H22 [20] = assay: Photodynamic antitumor activity against mouse H22 cells implanted in Kunming mouse assessed as reduction in tumour volume at 2 mg/kg, iv administered at […] post-implantation followed by irradiated with 100 mW/cm2 […] and measured up to 15 days; assay type: functional, organism-based; conditions: time 15.0 day; outline: as §4
HeLa [21] = assay: Induction of ROS generation in human HeLa cells at 10 uM incubated for 12 hrs irradiated with 20 mW cm^-2 light in presence of GSH by DCFH-DA staining based confocal laser scanning microscopic method; assay type: functional, cell-based; outline: as §5
[22] = Prodrug activation in mouse H22 cells assessed as increase in fluorescence at 10 uM after 8 hrs by confocal laser scanning microscopic method; assay type: cell-based; conditions: h22, 8 h; outline: as §2
[23] = Prodrug activation in human A549 cells assessed as increase in fluorescence at 10 uM after 8 hrs by flow cytometric analysis; assay type: cell-based; conditions: a549, 8 h; outline: as §2
[24] = Prodrug activation in human HeLa cells assessed as increase in fluorescence at 10 uM after 8 hrs in presence of GSH by flow cytometric analysis; assay type: cell-based; outline: as §2

In the case of COCCOCCOCCOc1ccc(/C=C/C2=[N+]3C(=C(c4ccc(OCc5cn(CCCCCCn6cc(COc7ccc(C8=C9C(C)=CC(/C=C/c%10ccc(N(C)C)cc%10)=[N+]9[B-](F)(F)n9c(/C=C/c%10ccc(N(C)C)cc%10)cc(C)c98)cc7)nn6)nn5)cc4)c4c(C)c(I)c(/C=C/c5ccc(OCCOCCOCCOC)cc5)n4[B-]3(F)F)C(C)=C2I)cc1, the Activity (H22 [1]) is reported as “Non-Toxic”, the Drug metabolism [2] is reported as “Metabolite_Notdetected” and the Activity (H22 [3]) is reported as “Active”. For the same compound, the Drug uptake [4] was “Active”, the Activity [5] was “Non-Toxic” and the Drug metabolism [6] was “Metabolite not detected”. For the same compound, the Activity (A549 [7]) was “inactive”, the Drug metabolism [8] was “Metabolite_Notdetected” and the Drug metabolism [9] was “Metabolite_Notdetected”. For the same compound, the Drug metabolism [10] was “Metabolite_Notdetected”, the Drug metabolism [11] was “Metabolite_Notdetected” and the Drug metabolism [12] was “Metabolite_Notdetected”. For the same compound, the Activity (A549 [13]) was “Non-Toxic”, the Activity (H22 [14]) was “Active” and the Drug metabolism [15] was “Metabolite_Notdetected”. The Drug metabolism [16] was “Metabolite_Notdetected”, the Activity (Primary lung fibroblast) was “inactive” and the Activity (HeLa [17]) was “Non-Toxic”. For the same compound, the Activity (H22 [18]) was “Active”, the Activity (H22 [19]) was “inactive” and the Activity (H22 [20]) was “Active”. The Activity (HeLa [21]) was “inactive”, the Drug metabolism [22] was “Metabolite_Notdetected” and the Drug metabolism [23] was “Metabolite_Notdetected”. The Drug metabolism [24] was “Metabolite_Notdetected”.

In the case of COCCOCCOCCOc1ccc(/C=C/C2=[N+]3C(=C(c4ccc(OCc5cn(CCSSCCn6cc(COc7ccc(C8=C9C(C)=CC(/C=C/c%10ccc(N(C)C)cc%10)=[N+]9[B-](F)(F)n9c(/C=C/c%10ccc(N(C)C)cc%10)cc(C)c98)cc7)nn6)nn5)cc4)c4c(C)c(I)c(/C=C/c5ccc(OCCOCCOCCOC)cc5)n4[B-]3(F)F)C(C)=C2I)cc1, the Activity (H22 [1]) is reported as “Non-Toxic”, the Drug metabolism [2] is reported as “Metabolite_Detected” and the Activity (H22 [3]) is reported as “Active”. For the same compound, the Drug uptake [4] was “Active”, the Activity [5] was “Non-Toxic” and the Drug metabolism [6] was “Metabolite not detected”. For the same compound, the IC50 (A549 [7]; A549, light or radiation study) was 0.44 µM, the Drug metabolism [8] was “Metabolite_Detected” and the Drug metabolism [9] was “Metabolite_Detected”. The Drug metabolism [10] was “Metabolite_Detected”, the Drug metabolism [11] was “Metabolite_Detected” and the Drug metabolism [12] was “Metabolite_Detected”. For the same compound, the Activity (A549 [13]) was “Non-Toxic”, the Activity (H22 [14]) was “Active” and the Drug metabolism [15] was “Metabolite_Detected”. For the same compound, the Drug metabolism [16] was “Metabolite_Detected”, the Activity (Primary lung fibroblast) was “Active” and the Activity (HeLa [17]) was “Non-Toxic”. For the same compound, the Activity (H22 [18]) was “Active”, the Activity (H22 [19]) was “Active” and the Activity (H22 [20]) was “Active”. The Activity (HeLa [21]) was “Active”, the Drug metabolism [22] was “Metabolite_Detected” and the Drug metabolism [23] was “Metabolite_Detected”. For the same compound, the Drug metabolism [24] was “Metabolite_Detected”.

— ChEMBL document CHEMBL4680231, “A glutathione-responsive photosensitizer with fluorescence resonance energy transfer characteristics for imaging-guided targeting photodynamic therapy” (Eur J Med Chem, 2020)
